Sampled rows, rich in hits. Any-hit rate of the full collection: about 3.5%.
RGS4 inh: human RGS4 inhibition | P49798 | HEK293 M3R/RGS4 inducible, Fluo-4 calcium flux; active compounds read high; triggered by carbachol at its EC20 | B-score at 10 µM | 0.45% of 310,000 active;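 active = B-score, a plate-corrected calcium signal, over three deviations above library mean, with baseline fluorescence within five deviations of library mean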;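 also: RGS4 expression induced by doxycycline in cells with stable M3 receptor; B-score is computed from the integrated fluorescence ratio over baseline after carbachol; higher B-score means a larger calcium signal and so more RGS4 inhibition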
Target sequence (P49798 whole entry, looked up): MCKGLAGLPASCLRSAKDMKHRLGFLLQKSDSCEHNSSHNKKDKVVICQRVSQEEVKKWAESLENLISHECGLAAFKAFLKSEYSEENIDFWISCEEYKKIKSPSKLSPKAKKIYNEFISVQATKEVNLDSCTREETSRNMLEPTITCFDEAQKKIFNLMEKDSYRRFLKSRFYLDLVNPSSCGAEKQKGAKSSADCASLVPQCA
MrgX1 allo act: allosterically activates human MrgX1 receptor signaling; Q96LB2; MrgX1-HEK293, Fluo-4 calcium flux, FDSS; active compounds read high; B-score at 10 µM; 0.63% of 310,000 active;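 active = plate-corrected calcium response at least 3 library SD above typical, normal starting fluorescence, not activating the receptor alone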;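 also: compound read alongside a low EC10 to EC30 dose of BAM8-22 agonist; peak minus trough fluorescence over baseline measured at the second addition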
Target sequence (Q96LB2 whole entry, looked up): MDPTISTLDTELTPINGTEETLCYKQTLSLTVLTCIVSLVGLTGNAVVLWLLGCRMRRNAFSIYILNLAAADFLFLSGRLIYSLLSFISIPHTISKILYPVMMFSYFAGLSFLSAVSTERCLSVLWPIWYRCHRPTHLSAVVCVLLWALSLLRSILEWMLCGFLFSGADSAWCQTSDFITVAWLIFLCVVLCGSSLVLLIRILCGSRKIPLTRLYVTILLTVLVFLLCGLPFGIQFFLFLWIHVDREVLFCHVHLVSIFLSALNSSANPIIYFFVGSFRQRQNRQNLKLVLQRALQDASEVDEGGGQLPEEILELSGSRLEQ
MrgX1 agonist: human MrgX1 receptor agonism, primary screen; Q96LB2; MrgX1-HEK293 cells, Fluo-4 calcium fluorescence, agonist mode; active compounds read high; B-score at 10 µM; 0.44% of 310,000 active;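 active = calcium response B-score plate-corrected fluorescence ratio at least 3 library SD, with starting fluorescence B-score inside 5 SD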
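Material: MrgX1-expressing HEK293 cells; input: 15,000 cells per well; doses: test compound given as first of three sequential additions; schedule: overnight plating before 1 h dye loading; technique: Fluo-4 NW calcium-flux fluorescence, kinetic read; evaluation: baseline-normalised fluorescence change ratio, B-scored; control set: plate-wise positive and negative controls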
RGS4 pot: RGS4 potentiation or activation. HEK293 M3R/inducible RGS4, carbachol calcium flux Fluo4; active compounds read low. B-score at 10 µM. 0.92% of 310,000 active. AID 463111;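 active = B-score of the integrated calcium signal more than 4 SD below the library mean, with starting fluorescence not abnormally high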;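 also: negative B-score means reduced calcium response which marks RGS4 activation or potentiation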
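Detection: kinetic calcium fluorescence imaging with Fluo4-AM dye, 2 µM / Material: HEK293 cells with stable M3R and inducible RGS4 / Schedule: recording 10 s baseline at 1 Hz, 100 s post-agonist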
MrgX1 antagonist: human MrgX1 receptor antagonism, primary screen. AID 588676. MRGX1-HEK293 calcium flux, Fluo-4, BAM8-22 antagonism; active compounds read low. 1.3% of 310,000 active. B-score at 10 µM;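 active = calcium-response B-score plate-corrected more than 3 library SD below zero, starting fluorescence within 5 deviations, no agonist response on first addition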;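 also: peak minus trough fluorescence over baseline after final BAM8-22 challenge near maximal dose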
MrgX1 ant reconf: human MrgX1 receptor antagonism, re-confirmation screen | MrgX1-HEK293, BAM8-22 calcium flux, Fluo-4; active compounds read low | remaining BAM8-22 calcium response % of control (active compounds read low), % at 10 µM | 19% of 2,300 active | shares compounds with MrgX1 antagonist;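 active = remaining agonist calcium response no higher than 100% minus 3 SD of agonist-only control wells, with starting fluorescence near control levels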;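 also: agonist BAM8-22 given at a near maximal EC90 to ECmax level; peak minus minimum fluorescence divided by baseline after agonist addition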
HEK293 Ca flux: activity in parental HEK293 cells lacking MrgX1; shares compounds with MrgX1 antagonist; Fluo-4 calcium fluorescence, FDSS; fluorescence ratio F(max-min)/F0 at 10 µM; 2% of 4,000 active; AID 624111;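 active = duplicate-averaged calcium fluorescence ratio at least three times the standard deviation of buffer wells, a nonspecific response in parental cells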
HEK293 Ca counter: activity in parental HEK293 cells without MrgX1. shares compounds with MrgX1 antagonist. parental HEK293 calcium flux, Fluo-4 fluorescence ratio; active compounds read high. fluorescence ratio F(max-min)/F0 at 10 µM. 0.4% of 4,000 active;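 active = calcium fluorescence ratio, averaged over duplicates, at least 3 SD of the buffer-well ratio, meaning a nonspecific response in receptor-free cells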;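 also: untransfected parental HEK293 lacking MrgX1 used as counterscreen for MrgX1 allosteric activators; fluorescence change taken during the second addition on a kinetic imager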
HEK293 Ca cntr2: MrgX1 activator counter-screen hit in parental HEK293 cells; shares compounds with MrgX1 antagonist; Fluo-4 calcium fluorescence (FDSS); active compounds read high; fluorescence ratio F(max-min)/F0 at 10 µM; 8.7% of 4,000 active;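 active = calcium fluorescence ratio at least three times the spread of buffer wells, meaning a non-specific response in parental cells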
Active calls of the source: *; i = inactive; · = no result given.

SMILES | RGS4 inh | MrgX1 allo act | MrgX1 agonist | RGS4 pot | MrgX1 antagonist | MrgX1 ant reconf | HEK293 Ca flux | HEK293 Ca counter | HEK293 Ca cntr2
O=c1[nH]nc2n1CCCCC2 | i | i | i | i | -10* | i | i | i | i
CN(C)S(=O)(=O)c1cccc(NC(=O)CN2C(=O)C3C4C=CC(C4)C3C2=O)c1 (stereo not drawn) | i | i | i | i | -6.8* | i | i | i | i
Cc1ccc(NC(=O)CCc2nnc3ccc(N4CCC(C)CC4)nn23)nc1 | i | i | i | i | -7.4* | i | i | i | i
COc1ccc(C(CNC(=O)c2cccc(NS(=O)(=O)c3ccc(C)c(F)c3)c2)N2CCOCC2)cc1 (stereo not drawn) | i | i | i | i | i | · | · | · | ·
Cc1ccc(NC(=S)N2CCCC(CO)C2)c(C)c1 (stereo not drawn) | i | i | i | i | i | · | · | · | ·
CC(=O)Oc1c(S(=O)(=O)c2ccc(C)cc2)c(C)nn1C(C)(C)C | i | i | i | i | i | · | · | · | ·
COc1ccccc1NS(=O)(=O)c1cc(NC(=O)c2ccc(Cl)nc2)ccc1Cl | i | i | i | i | -14* | 54%* | i | i | i
O=C(Nc1ccc(S(=O)(=O)N2CCCC2)cc1)c1ccc(OCC2CCCO2)cc1 (stereo not drawn) | i | i | i | i | i | · | · | · | ·
COc1ccc(Cl)cc1NC(=O)C1COc2ccccc2O1 (stereo not drawn) | i | i | i | i | i | · | · | · | ·
Cc1nn(C)c(Cl)c1CN1CCN(C2CCCC2)C(CCO)C1 (stereo not drawn) | i | i | i | i | -11* | i | i | i | i
COc1ccc(-n2c(SCC(=O)Nc3cc(C)on3)nc3c(c2=O)SCC3)cc1 | i | i | i | i | -4.6* | i | i | i | i
COc1ccc(CNC(=O)Cn2cc(C(F)(F)F)ccc2=O)cc1 | i | i | i | i | i | · | · | · | ·
O=C(c1cc(-c2ccccn2)nc2ccc(Br)cc12)N1CCN(S(=O)(=O)c2ccccc2)CC1 | i | i | i | i | -6.7* | i | i | i | i
COc1ccc(/C=C/C(=O)Nc2ccc(OC)cc2[N+](=O)[O-])cc1 | i | i | i | i | i | · | · | · | ·
CC(C)CSC1=NSC2=NC(=O)/C(=C\c3cccs3)C(=N)N12 | i | i | i | i | i | · | · | · | ·
CC(C)(C)[C@H]1C=C(C(=O)NCc2ccccc2)O[C@@H](OCCCCO)C1 | i | i | i | i | i | · | · | · | ·
CC(=O)c1ccc(NC(=S)NC(C)c2ccc(Cl)cc2Cl)cc1 (stereo not drawn) | i | i | i | i | -10* | i | i | i | i
Cc1ccccc1CNS(=O)(=O)c1ccc2c(c1)OCCO2 | i | i | i | i | -4.7* | i | i | i | i
COc1cccc(-c2nc(CS(=O)(=O)CC(=O)N3CCc4ccccc43)c(C)o2)c1 | i | i | i | i | -4.9* | i | i | i | i
COCCNC(=O)C1CC2Cn3c(nc4cc5ccccc5cc43)C2N1C (stereo not drawn) | i | i | i | i | -5.3* | i | i | i | i
COc1cccc(C2/C(=C(/O)c3ccc4c(c3)OCO4)C(=O)C(=O)N2CCN2CCOCC2)c1 (stereo not drawn) | i | i | i | i | i | · | · | · | ·
CSc1nc2ccc3nc(NC(=O)c4ccccc4)sc3c2s1 | i | i | i | i | -7.4* | i | i | i | i
CCOc1cc(-c2c(C#N)c(N)nc3c2CCCC3C)ccc1O (stereo not drawn) | i | i | i | i | -4.7* | i | i | i | i
CCC(=O)Nc1nc(N)n(-c2ccccc2)n1 | i | i | i | i | -6.9* | i | i | i | i
CN1c2cccc3cccc(c23)N(C)C1c1cccs1 | i | i | i | i | i | · | · | · | ·
SMILES | RGS4 inh | MrgX1 allo act | MrgX1 agonist | RGS4 pot | MrgX1 antagonist | MrgX1 ant reconf | HEK293 Ca flux | HEK293 Ca counter | HEK293 Ca cntr2
CCc1cccc(C)c1NC(=O)CN1CCN(S(=O)(=O)c2ccc(C(C)(C)C)cc2)CC1 | i | i | i | i | i | · | · | · | ·
O=C(CSc1nnnn1-c1cccc2c1CCCC2)NC1CCCC1 | i | i | i | i | -4.5* | i | i | i | i
CCOc1cc(/C=N/N=C(N)N)ccc1OCc1ccc(Cl)cc1 | i | i | i | i | i | · | · | · | ·
CC1(C)CC(=O)C=C(NCCO)C1 | i | i | i | i | -4.7* | i | i | i | i
CC(C)(C)NS(=O)(=O)c1ccc(CCC(=O)Nc2ccc3c(c2)OCCO3)cc1 | i | i | i | i | -4.7* | i | i | i | i
Cc1c(CC(=O)N[C@@H](C)C(=O)O)c(=O)oc2cc3oc4c(c3cc12)CCCC4 | i | i | i | i | i | · | · | · | ·
Cc1ccccc1NC(=O)C(C)OC(=O)c1ccccc1C(=O)N(C)c1ccccc1 (stereo not drawn) | i | i | i | i | -5.7* | i | i | i | i
CC(C)c1ccc(CN(C)CC(O)c2ccccc2)cc1 (stereo not drawn) | i | i | i | i | i | · | · | · | ·
COc1ccccc1C(=O)Nc1ccnn1C1CCN(C(=O)c2ccoc2)CC1 | i | i | i | i | -6* | i | i | i | i
COc1ccc(Nc2cc3n(c(=O)n2)CCc2cc(OC)c(OC)cc2-3)c(C)c1 | i | i | i | i | -6.3* | i | i | i | i
Nc1cccnc1Sc1cc(Cl)c(Cl)cc1Cl | i | i | i | i | -6.5* | i | i | i | i
O=[N+]([O-])c1cnc2nc(-c3ccncc3)nn2c1O | i | i | i | i | i | · | · | · | ·
O=C(c1ccc(Br)o1)N1CCc2ccccc21 | i | i | i | i | i | · | · | · | ·
CCOc1ccc(C(C(=O)NC(C)(C)C)N(CCOC)C(=O)CCC(=O)Nc2ccccn2)cc1 (stereo not drawn) | i | i | i | i | i | · | · | · | ·
Cc1cc(=O)oc2c3c(cc(OCC(=O)NCc4ccncc4)c12)OC(C)(C)CC3 | i | i | i | i | -4.9* | 76%* | i | i | i

Bioassay records (PubChem BioAssay)
